Data set [1] can be described thus: Neuroprotective effect against H2O2-induced oxidative stress in mouse 661W cells assessed as cell viability at 50 to 100 uM by MTT assay relative to control. The class given is functional, cell-based. On the technique in general: Tetrazolium dyes change colour on reduction, which living cells bring about.
The nature of data set [2]: Upregulation of SOD in H2O2-induced mouse 661W cells at 50 to 100 uM by Cayman's superoxide dismutase assay. The class given is functional. The procedure, abridged:
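SOD activity in 661 W cells treated with test agent in combination with H2O2, vehicle DMEM plus DMSO; commercial kit detecting superoxide generated by xanthine oxidase/hypoxanthine with a tetrazolium salt, per manufacturer's instructions.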

Data set [3] can be described thus: Half life of compound in 0.5 M phosphate buffer at pH 6.5 at 25 degC by LC/MS analysis. The settings on record: for half-life: phosphate buffer; for t1/2: buffer. Type of data set: physicochemical.
Data set [4] can be described thus: Cytotoxicity against mouse 661W cells assessed as cell viability at 100 uM after 24 hrs by MTT assay. The class given is cell-based. The procedure, abridged:
(§1)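 About 3000 NTM5 trabecular meshwork cells or transformed 661 W photoreceptor cells seeded per well, exposed to 10, 50 or 100 μM for 24 h; vehicle DMEM/DMSO (1 mL/10 μL). Viability by MTT-type kit (tetrazolium reduced to formazan), absorbance 490 nm; eight biological replicates.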

Data set [5] can be described thus: Cytotoxicity against human NTM5 cells assessed as cell viability at 100 uM after 24 hrs by MTT assay. The class given is cell-based. The gist of the method: as §1
Data set [6] is described as follows: Induction of nitric oxide release in 50 mM phosphate buffer at pH 7.4 after 10 mins by Greiss assay. The settings on record: pH 7.4, 10 min. The class given is physicochemical.
Data set [7] in a line: Half life of compound in 0.5 M phosphate buffer at pH 7.4 at 25 degC by LC/MS analysis. Type of data set: physicochemical. To be noted: for half-life: phosphate buffer; for t1/2: buffer.
The subject of the next data set is 661W. The data set can be described thus: Increase in number of mouse 661W cells at 10 to 50 uM after 24 hrs by MTT assay relative to vehicle control. The class given is functional, cell-based. The gist of the method:
as §1

A further data set relates to Rhesus monkey. The data set can be described thus: Suppression of elevated intraocular pressure in lasered monkey eye at 150 ug at 6 hrs. Type of data set: functional, Macaca mulatta.

These results are taken from ChEMBL document CHEMBL3763082, “Design and synthesis of novel hybrid sydnonimine and prodrug useful for glaucomatous optic neuropathy” (Bioorg Med Chem Lett, 2016).

The source made the active and inactive calls. The calls are words filed in the database; no cut-off is given here.

As a reminder, the half-life is the time in which the quantity being followed falls by half. Take `CC1(C)CC([n+]2cc([NH-])on2)CC(C)(C)N1O.Cl`: the result (in data set [1]; in [2]; in the data set on 661W) was Active. Besides, the half-life in data set [3] and in data set [7] was under 24 h each time. The Activity result in data set [4] is “Non-toxic”; in data set [5], “Non-toxic”; in data set [6] it was “Active”.
In turn, `CC1(C)CC(O[N+](=O)[O-])CC(C)(C)N1O` came in with an Activity with Rhesus monkey of 20%.
On the same count and under the same terms, the result for `O=[N+]([O-])OCC(CO[N+](=O)[O-])O[N+](=O)[O-]` [NITROGLYCERIN] reads 13%.
As to `CC1(C)CC(O)CC(C)(C)N1[O]`, in the data set with 661W, the outcome was inactive.
`N=c1c[n+](N2CCOCC2)[n-]o1` [LINSIDOMINE]: the half-life in data set [3] and in data set [7] was under 24 h each time. Moreover, the result in data set [6] was Active.
Regarding `CC(OC(=O)[N-]c1c[n+](C2CC(C)(C)N(O)C(C)(C)C2)no1)OC(=O)C(C)(C)C` (stereo not given), the t1/2 in [3] was 15.3 months; in [7], 9.1 months.
For `[NH-]c1c[n+](N2CCOCC2)no1`, the outcome (in data set [2]; in the data set with 661W) was inactive.
Take `CC(OC(=O)[N-]c1c[n+](N2CCOCC2)no1)OC(=O)C(C)(C)C` (stereo not given): the t1/2 in data set [3] was found to be 18 months; in data set [7], 9 months.
